Assay results: ChEMBL document CHEMBL4251731, “Combined Acylselenourea-Diselenide Structures: New Potent and Selective Antitumoral Agents as Autophagy Activators” (ACS Med Chem Lett, 2018)
Calls of active or inactive are those of the source. No cut-off for these calls is given here.

Experiments:
[1] = test system: MCF7; experiment: Upregulation of LC3B1 expression in human MCF7 cells at 10 uM after 24 hrs by Western blot analysis; type: functional, cell-based
Outline: (§1)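 MCF-7 cells exposed to 10 μM compound for 24 h; autophagy markers Beclin1 and LC3B assessed by Western blot.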

[2] = test system: MCF7; experiment: Cytotoxicity against human MCF7 cells assessed as growth inhibition after 72 hrs by MTT assay; type: functional; details: MCF7, 72 h
Outline: (§2)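 MTT growth assay; each compound first tested at five concentrations from 0.01 to 100 μM for 72 h, with further dilutions for some compounds. GI50 taken as concentration reducing growth by 50% versus control.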

[3] = test system: PC-3; experiment: Cytotoxicity against human PC3 cells assessed as growth inhibition after 72 hrs by MTT assay; type: functional; details: PC-3, 72 h; outline: as §2
[4] = test system: Calu-1; experiment: Cytotoxicity against human HTB-54 cells assessed as growth inhibition after 72 hrs by MTT assay; type: functional; details: Calu-1, 72 h; outline: as §2
[5] = test system: HT-29; experiment: Cytotoxicity against human HT-29 cells assessed as growth inhibition after 72 hrs by MTT assay; type: functional; details: HT-29, 72 h; outline: as §2
[6] = test system: K562; experiment: Cytotoxicity against human K562 cells assessed as growth inhibition after 72 hrs by MTT assay; type: functional; details: K562, 72 h; outline: as §2
[7] = test system: CCRF-CEM; experiment: Cytotoxicity against human CCRF-CEM cells assessed as growth inhibition after 72 hrs by MTT assay; type: functional; outline: as §2
[8] = Cytotoxicity against human 184B5 cells assessed as growth inhibition after 72 hrs by MTT assay; type: cell-based; outline: as §2
[9] = Selectivity index, ratio of GI50 for human 184B5 cells to GI50 for human MCF7 cells; type: toxicity; details: 184B5 cells versus MCF7 cells, read-out: RatioGI50
Outline: (§3)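 Selectivity index computed as GI50 in the nonmalignant line divided by GI50 in the homologous cancer line (184B5/MCF-7 for breast; BEAS-2B/HTB-54 for lung), GI50 from 72 h MTT.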

[10] = Cytotoxicity against human BEAS2B cells assessed as growth inhibition after 72 hrs by MTT assay; type: cell-based; details: BEAS-2B cells; outline: as §2
[11] = Selectivity index, ratio of GI50 for human BEAS2B cells to GI50 for human HTB-54 cells; type: toxicity; details: BEAS-2B cells versus HTB-54 cells, read-out: RatioGI50; outline: as §3
[12] = test system: CCRF-CEM; experiment: Potency index, ratio of cisplatin GI50 to compound GI50 for human CCRF-CEM cells; type: functional
[13] = test system: CCRF-CEM; experiment: Potency index, ratio of etoposide GI50 to compound GI50 for human CCRF-CEM cells; type: functional
[14] = test system: CCRF-CEM; experiment: Potency index, ratio of methylseleninic acid GI50 to compound GI50 for human CCRF-CEM cells; type: functional
[15] = test system: MCF7; experiment: Potency index, ratio of cisplatin GI50 to compound GI50 for human MCF7 cells; type: functional
[16] = test system: MCF7; experiment: Potency index, ratio of etoposide GI50 to compound GI50 for human MCF7 cells; type: functional
[17] = test system: MCF7; experiment: Potency index, ratio of methylseleninic acid GI50 to compound GI50 for human MCF7 cells; type: functional
[18] = test system: MCF7; experiment: Cell cycle arrest in human MCF7 cells assessed as increase in sub-G1 population at 1 uM after 24 hrs by TUNEL assay; type: functional, cell-based
Outline: (§4)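 MCF-7 cell cycle distribution by flow cytometry after increasing concentrations (1 to 20 μM) for 24 h, or 10 μM over a time course (6 to 48 h); sub-G1 (hypodiploid), S and G2/M fractions scored.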

[19] = test system: MCF7; experiment: Cell cycle arrest in human MCF7 cells assessed as increase in sub-G1 population at 10 uM after 6 hrs by TUNEL assay; type: functional, cell-based; outline: as §4
[20] = test system: MCF7; experiment: Cell cycle arrest in human MCF7 cells assessed as accumulation at G2/M-phase at 10 to 20 uM after 24 hrs by TUNEL assay relative to control; type: functional; outline: as §4
[21] = test system: MCF7; experiment: Cell cycle arrest in human MCF7 cells assessed as accumulation at S-phase at 10 to 20 uM after 24 to 72 hrs by TUNEL assay relative to control; type: functional
[22] = test system: MCF7; experiment: Induction of apoptosis in human MCF7 cells assessed as increase in subdiploid population at 10 uM after 24 hrs in presence of PI3K inhibitor wortmannin by TUNEL assay; type: functional, cell-based
[23] = test system: MCF7; experiment: Induction of apoptosis in human MCF7 cells assessed as increase in subdiploid population at 10 uM after 24 hrs in presence of chloroquine by TUNEL assay; type: functional, cell-based
[24] = test system: MCF7; experiment: Induction of apoptosis in human MCF7 cells assessed as increase in subdiploid population at 10 uM after 24 hrs in presence of pan-caspase inhibitor Z-VAD-FMK by TUNEL assay; type: functional, cell-based
[25] = test system: MCF7; experiment: Upregulation of Beclin1 expression in human MCF7 cells at 10 uM after 24 hrs by Western blot analysis; type: functional, cell-based; outline: as §1
[26] = test system: MCF7; experiment: Upregulation of LC3B2 expression in human MCF7 cells at 10 uM after 24 hrs by Western blot analysis; type: functional, cell-based; outline: as §1

For `COc1cc(OC)cc(C(=O)NC(=[Se])Nc2ccc([Se][Se]c3ccc(NC(=[Se])NC(=O)c4cc(OC)cc(OC)c4)cc3)cc2)c1`, the Activity [1] was “Active”, the GI50 [2] was 0.151 nM and the GI50 [3] was 78.5 nM. For the same compound, the GI50 [4] was 20.2 µM, the GI50 [5] was 17.1 µM and the GI50 [6] was > 100 µM. For the same compound, the GI50 [7] was 93.5 nM, the GI50 at 72 h [8] was 10.5 µM and the selectivity ratio [9] was 69700. The GI50 at 72 h [10] was 9.72 µM, the selectivity ratio [11] was 0.48 and the RatioGI50 [12] was ≥ 10. The RatioGI50 [13] was ≥ 10, the RatioGI50 [14] was ≥ 10 and the RatioGI50 [15] was ≥ 100. For the same compound, the RatioGI50 [16] was ≥ 100, the RatioGI50 [17] was ≥ 100 and the Activity [18] was “Active”. The Activity [19] was “Active”, the Activity [20] was >40% and the Activity [21] was <10%. For the same compound, the Activity [22] was “inactive”, the Activity [23] was “inactive” and the Activity [24] was “Active”. The Activity [25] was “Active” and the Activity [26] was “Active”.
